MC4R ag barr: MC4R agonists recruiting beta-arrestin, primary screen, cell-based, luminescence, agonist arm of biased-ligand search; Melanocortin receptor 4 (Homo sapiens), P32245; U2OS MC4R beta-arrestin complementation; percent of melanotan II response, DMSO zero; activation, % at 8.9 µM; hit rate 0.98% among 360,000;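 active = activation above a per-plate cutoff, the mean activation of sample wells on that plate plus 3 SD, cut at about 8% in these data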
Target sequence (P32245 whole entry, looked up): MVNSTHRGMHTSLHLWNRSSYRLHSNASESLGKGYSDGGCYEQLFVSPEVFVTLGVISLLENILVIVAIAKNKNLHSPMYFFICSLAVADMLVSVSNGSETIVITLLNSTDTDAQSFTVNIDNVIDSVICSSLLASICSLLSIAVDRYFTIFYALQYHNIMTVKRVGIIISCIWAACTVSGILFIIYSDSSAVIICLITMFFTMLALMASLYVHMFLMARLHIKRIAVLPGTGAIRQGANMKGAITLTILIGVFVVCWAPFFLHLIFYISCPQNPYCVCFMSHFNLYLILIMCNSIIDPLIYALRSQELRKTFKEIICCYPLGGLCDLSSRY
MC4R antagonist: MC4R antagonists of cAMP signaling, primary screen, cell-based, TR-FRET, antagonist arm of biased-ligand search | MC4R-expressing cells, MTII-stimulated cAMP, LANCE TR-FRET | inhibition, % at 6.5 µM | hit rate 0.48% among 360,000;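 active = inhibition above its plate's cutoff, the mean of tested wells on that plate plus 3 SD, cut at about 29% in these data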
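System – human MC4R-expressing U2OS cells · Also added – Melanotan II · Dosing – one concentration, 6.5 µM nominal · Timing – 30-min compound, 1-h challenge, 1-h detection, room temperature · Measured by – Eu-cAMP/anti-cAMP TR-FRET, emission 671 nm · Replicates – singlicate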
AI-2 QS modul: Vibrio harveyi AI-2 quorum sensing modulators, primary screen, JMH597 strain, luminescence/OD600 ratio. Vibrio harveyi JMH597 AI-2 luminescence/OD600 ratio, 9 h; active compounds read low; strain lacks LuxN and CqsS sensors; 0 = neutral-control median. activity change, % at 7.5 µM. hit rate 0.4% among 300,000. AID 2094, 2009; in the data active = activity change below about -75%, passing the limit was not always enough; inconclusive = no clear call, values can overlap the other calls;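 note: luminescence divided by OD600 gain over 9 h not by final OD600 alone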
NTR1 ag: agonists of human NTR1, primary screen, imaging, U2OS cells, beta-arrestin-GFP, high content. Neurotensin receptor type 1 (Homo sapiens), P30989. NTR1-U2OS beta-arrestin-GFP spot imaging, agonist mode. activation, % at 20 µM. hit rate 0.17% among 330,000. AID 493036, 2011;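 active = activation at or above 40% of the spot to cytoplasm intensity ratio, with at least 20 cells analyzed; inconclusive = wells under 20 cells, flagged as cytotoxic or low count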
JMH597 growth rt: Vibrio harveyi growth inhibition, confirmation, counter-screen for AI-2 quorum sensing project, JMH597 strain, OD600 absorbance | shares compounds with AI-2 QS modul | 9 h; lacks LuxN and CqsS sensors | growth inhibition, % at 7.5 µM | hit rate 1% among 750;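 active = every replicate shows growth inhibition above 50%; inconclusive = at least half, but not all, replicates pass that cutoff; inactive = fewer than half of replicates pass it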
BB721 const-QS lum: luminescence inhibition in constitutive-on V. harveyi, confirmation, counter-screen for LuxS inhibitor project, strain BB721, luminescence readout | inhibition, % at 7.5 µM | Vibrio harveyi BB721 luminescence, 9 h | hit rate 95% among 750 | shares compounds with AI-2 QS modul | AID 2727, 2010;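 active = inhibition above about 80% in every replicate, not just on average, limit read from the data; inconclusive = at least half of replicates past the limit, but not all; inactive = fewer than half of replicates past the limit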
BB721 growth rt: growth inhibition of V. harveyi BB721, confirmation, cytotoxicity control for AI-2 quorum sensing inhibitors, strain BB721, absorbance OD600. shares compounds with AI-2 QS modul. Vibrio harveyi BB721 growth, 9 h. growth inhibition, % at 7.5 µM. hit rate 3% among 750;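 active = every replicate shows growth inhibition above 50%; inconclusive = at least half but not all replicates above 50% inhibition; inactive = under half of replicates above 50% inhibition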
AI-2 QS JMH597: Vibrio harveyi AI-2 signaling luminescence modulation – JMH597 strain, confirmation; shares compounds with AI-2 QS modul; Vibrio harveyi JMH597 AI-2 quorum sensing luminescence, 9 h; luxN and CqsS knockout, AI-2 only; inhibition, % at 7.5 µM; hit rate 97% among 750; AID 2736, 2010;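 active = every replicate shows more than 75% inhibition of signal versus neutral control wells; inconclusive = half to three quarters of replicates exceed 75% inhibition; inactive = fewer than half of replicates exceed 75% inhibition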
Numbers stand for hits; n = inactive; u = inconclusive; x = no result shown. The list is not random: actives were taken first. Their share in the collection is about 1.8%.

SMILES	MC4R ag barr	MC4R antagonist	AI-2 QS modul	NTR1 ag	others
O=S(=O)(c1ccc(NC(=S)NCc2ccco2)cc1)N1CCCCC1	n	n	-88.0	n
CC1CCN(C(=O)c2cc(-c3ccc4c(c3)OCO4)on2)CC1	n	n	-90.0	n	JMH597 growth rt=n;BB721 const-QS lum=96.4;BB721 growth rt=n;AI-2 QS JMH597=97.2
CCCOc1cccc(C(=O)NCCNC(=O)c2cnccn2)c1	n	n	n	n
O=C(NC1CCCC1)c1ccc(COc2ccccc2Br)o1	n	n	n	n
COc1ccc(-c2cc(COc3ccccc3)on2)cc1	n	n	-88.9	n	JMH597 growth rt=n;BB721 const-QS lum=97.0;BB721 growth rt=n;AI-2 QS JMH597=97.7
O=C(CN1C(=O)c2ccccc2C1=O)Nc1cccc([N+](=O)[O-])c1	n	n	-95.1	n	JMH597 growth rt=n;BB721 const-QS lum=99.0;BB721 growth rt=n;AI-2 QS JMH597=99.2
CC1(C(=O)Nc2ccc3c(c2)OCO3)CCN1C(=O)CCc1cccs1 (stereo not given)	n	n	x	x
Nc1cc(Nc2ccc(Br)cc2)nc(N)n1	n	n	-96.3	n	JMH597 growth rt=n;BB721 const-QS lum=99.0;BB721 growth rt=n;AI-2 QS JMH597=99.2
C(=N\n1cnnc1)/c1cn(Cc2ccccc2)c2ccccc12	n	n	n	n
CC(=O)c1ccc(NC(=O)COC(=O)c2ccc(F)cc2F)cc1	n	n	-89.9	n	JMH597 growth rt=n;BB721 const-QS lum=96.6;BB721 growth rt=n;AI-2 QS JMH597=98.0
O=C(Cc1ccc(Br)cc1)Nc1ccc(S(=O)(=O)N2CCCC2)cc1	n	n	-96.1	n	JMH597 growth rt=n;BB721 const-QS lum=u;BB721 growth rt=n;AI-2 QS JMH597=99.3
COC(=O)c1sc2ncccc2c1OCc1ccc(Cl)cc1	8.8	n	n	n
O=C(CCCCCN1C(=O)c2cccc([N+](=O)[O-])c2C1=O)Nc1ccccc1F	n	n	n	n
O=C(COC(=O)/C=C/c1cc(Br)ccc1F)Nc1ccc2[nH]c(=O)[nH]c2c1	8.9	n	n	n
Cc1ccc(C(=O)NCc2ccccc2)cc1Br	n	n	-77	n
NC(Cc1ccc(Cl)cc1)c1csc(NC(=O)NCC2CCCCC2)n1 (stereo not given)	8.5	n	x	x
CCOc1cc(C(=O)NC2CC(C)(C)NC(C)(C)C2)cc(OCC)c1OCC	n	n	x	n
Nc1c(Cl)ncnc1NCc1ccccc1	n	n	n	n
O=[N+]([O-])c1cc(Cl)ccc1Sc1cccc2cccnc12	8.8	n	n	n
COc1ccc(S(=O)(=O)N2CCCCC2)cc1NC(=O)CCNC(=O)c1ccc(Cl)cc1	n	n	x	n
O=C(NNc1nc(-c2ccc(Br)cc2)cs1)c1ccco1	n	n	-84.7	n	JMH597 growth rt=62.8;BB721 const-QS lum=94.9;BB721 growth rt=68.8;AI-2 QS JMH597=96.7
CN1CCN(CCc2cn3ncc(C#N)c3nc2-c2ccc(F)cc2)CC1	n	n	n	n
c1ccc(CCc2nc(-c3ccccc3)no2)cc1	n	n	-94	n
Cc1ccc(C)c(NC(=S)N2CCC(NC(=O)c3cccc(F)c3)CC2)c1	n	n	n	n
O=C(CCC(=O)c1ccc(F)cc1)Nc1cccc(C(F)(F)F)c1	n	n	-77.5	n
SMILES	MC4R ag barr	MC4R antagonist	AI-2 QS modul	NTR1 ag	others
Fc1ccc(OCc2cc(-c3ccccc3)no2)cc1	n	n	-95.0	n	JMH597 growth rt=n;BB721 const-QS lum=98.2;BB721 growth rt=n;AI-2 QS JMH597=98.5
CCC(=O)NC(=S)Nc1cccc(C(C)=O)c1	n	n	n	n
CCOc1ncccc1C(=O)NCCCSc1ccccc1	n	n	n	n
CCCCCCOc1ccc(N2C(=O)CC(SCCN)C2=O)cc1 (stereo not given)	n	n	-85.4	n	JMH597 growth rt=n;BB721 const-QS lum=87.6;BB721 growth rt=n;AI-2 QS JMH597=95.5
Cc1cc(Nc2ccc(Cl)cc2)nc(N)n1	n	n	n	n
O=C(NCC1CC1)C1Cc2c(-c3ccccc3Oc3ccccc3)ccnc2O1 (stereo not given)	n	n	x	x
CC(=O)Nc1cc(-c2ccc(N3CCN(C)CC3)cc2)cn2c(-c3ccccc3)cnc12	n	n	x	x
CC(=O)c1ccc(CCCCc2ccc(C(C)=O)cc2)cc1	n	n	x	x
COc1ccc(CC(=O)O/N=C(\N)c2ccccn2)cc1	n	n	u	n	JMH597 growth rt=n;BB721 const-QS lum=84.4;BB721 growth rt=n;AI-2 QS JMH597=87.8
CC(CCc1ccccc1)NS(=O)(=O)c1ccccc1F (stereo not given)	n	n	n	n
CCn1nc(NC(=O)Cc2ccc(OC)cc2)c2cc3cccc(C)c3nc21	9.3	n	n	n
Cc1csc(NC(=O)C(C)N2C(=O)c3ccccc3S2(=O)=O)n1 (stereo not given)	n	n	n	n
O=C(CN1CCCC1)N/N=C/c1ccc(-c2cccc(Cl)c2)o1	n	n	n	n
N#Cc1ccc(OCC(=O)OCC(=O)c2ccc[nH]2)cc1	n	n	x	n
COc1ccc(CCNC(=O)CCC(=O)Nc2ccccc2[N+](=O)[O-])cc1OC	n	n	n	n
O=C(CN1C(=O)c2ccccc2C1=O)Nc1cccnc1	n	n	-81.6	n	JMH597 growth rt=n;BB721 const-QS lum=93.0;BB721 growth rt=n;AI-2 QS JMH597=94.2
Cc1ccc(C(=O)NC(=S)NCc2ccccc2)cc1Br	n	n	n	n
CCCCCC(=O)NC(=S)Nc1cccc(C(C)=O)c1	n	n	-95.0	n	JMH597 growth rt=n;BB721 const-QS lum=95.3;BB721 growth rt=n;AI-2 QS JMH597=95.6
CN(C)S(=O)(=O)c1ccc(NC(=O)CN2CCC(Cc3ccccc3)CC2)cc1	n	n	-90.6	n	JMH597 growth rt=n;BB721 const-QS lum=94.1;BB721 growth rt=n;AI-2 QS JMH597=96.1
Cc1ccccc1OCCNC(=O)/C=C/c1ccccc1	n	n	-82.2	n	JMH597 growth rt=n;BB721 const-QS lum=93.7;BB721 growth rt=n;AI-2 QS JMH597=95.7
CCc1ccc(OCCNC(=O)c2cccs2)cc1	n	n	-79	n
Cc1cc(C)cc(NC(=O)CCn2c(=O)c3cccn3c3ccccc32)c1	n	n	n	n
CCCNC(=O)C1(C)CCN(Cc2ccc(-c3ccccn3)cc2)C1 (stereo not given)	n	n	x	x
O=C(/C=C/c1ccccc1Cl)NCc1ccccc1	n	n	-93.7	n	JMH597 growth rt=n;BB721 const-QS lum=98.2;BB721 growth rt=n;AI-2 QS JMH597=98.6
Cc1nn(Cc2ccccc2Cl)c(C)c1NC(=O)c1ccn(C)n1	n	n	n	n
CN(C)c1cccc(C(=O)NN2C(=O)NC3(CCCCC3)C2=O)c1	n	n	x	n
O=C(/C=C/c1ccccc1[N+](=O)[O-])NCc1ccc(Cl)cc1	n	n	u	n	JMH597 growth rt=n;BB721 const-QS lum=90.6;BB721 growth rt=n;AI-2 QS JMH597=93.2
COc1ccc(N(C(=O)c2snc(C(N)=O)c2N)C(C(=O)NC2CCCC2)c2cccs2)c(OC)c1 (stereo not given)	n	n	n	n
